In ChEMBL document CHEMBL1149691, “Identification of a novel class of selective Tpl2 kinase inhibitors: 4-Alkylamino-[1,7]naphthyridine-3-carbonitriles” (Bioorg Med Chem, 2007):
One block for each compound: values may come before it. Activity calls are given as the source filed them. No cut-off for these calls is given here.

Assays:
[1] = Inhibition of Tpl2 kinase assessed as MEK phosphorylation by ELISA; parameters: species or system Homo sapiens
Summary of the method: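 Tpl2 (0.4 nM) incubated with 35 nM GST-MEK1 substrate and 50 µM ATP in pH 7.2 Mops buffer with MgCl2, DTT, β-glycerophosphate, EGTA and orthovanadate, 1 h at 30 °C, 1% DMSO final; stopped with EDTA. GST-MEK1 captured on anti-GST plates, phospho-Ser217/221 detected by anti-phospho-MEK1 and Eu-labelled secondary (DELFIA); IC50 by curve fitting.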

Monocyte = test: Inhibition of LPS-induced TNFalpha production in human monocytes; format: functional, cell-based
Summary of the method: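 Monocytes enriched from buffy coat by antibody-cocktail negative selection and two Histopaque-1077 separations, plated at 800,000 cells/well in RPMI/0.5% FBS at 37 °C/5% CO2. Compounds in DMSO added 30 min before LPS at 10 ng/mL, ~3 h incubation; supernatant TNF-α by ELISA or electrochemiluminescence.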

Blood = test: Inhibition of LPS-induced TNFalpha production in human blood; format: functional, tissue-based
Summary of the method: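 Heparinized blood from healthy male volunteers diluted 1–5 in RPMI/3% FCS at 37 °C; compounds (in DMSO, 1.0% final) added 30 min before LPS at 10 ng/mL, ~3 h incubation. Plasma TNF-α measured by ELISA or electrochemiluminescence.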

[2] = target: Epidermal growth factor receptor (Homo sapiens, UniProt P00533); test: Inhibition of EGFR kinase autophosphorylation in A431 cells
[3] = Clearance in Sprague-Dawley rat; format: ADME, organism-based; conditions: in vivo
[4] = Inhibition of PKA; parameters: species or system Homo sapiens
[5] = target: T1, Proto-oncogene tyrosine-protein kinase Src (Homo sapiens, UniProt P12931); test: Inhibition of Src kinase
[6] = target: MAP kinase-activated protein kinase 2 (Homo sapiens) (UniProt P49137); test: Inhibition of MK2 at 40 uM
[7] = Inhibition of MEK; parameters: species or system Homo sapiens
Homo sapiens = organism: Homo sapiens; test: Inhibition of CAMK2 at 40 uM
Protein kinase C (PKC) = test: Inhibition of PKC; parameters: species or system Homo sapiens
[8] = Inhibition of S6 kinase; parameters: species or system Homo sapiens
[9] = Bioavailability in Sprague-Dawley rat; format: ADME, organism-based; conditions: in vivo
Mus musculus [10] = test: Inhibition of LPS-induced TNFalpha production in C57B1/6 mouse at 10 mg/kg, ip; format: functional; conditions: C57B1/6, ip, route intraperitoneal
Summary of the method: (§1)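 Female C57Bl/6 mice, 8–10 weeks old; compound (10 or 25 mg/kg) or vehicle given ip, then 1 h later LPS plus D-galactosamine in PBS ip (2 and […] final). Mice euthanized with CO2 1.5 h after challenge and bled by cardiac puncture; serum TNF-α compared with vehicle.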

MAP kinase p38 [11] = target: T2, MAP kinase p38 (Homo sapiens, UniProt O15264+Q15759+Q16539+P53778); test: Inhibition of P-p38 kinase in human monocytes at 40 uM; format: cell-based
MAP kinase p38 [12] = target: T2, MAP kinase p38; test: Inhibition of p38 kinase; format: protein assay
Mus musculus [13] = test: Inhibition of LPS-induced TNFalpha production in C57B1/6 mouse at 25 mg/kg, ip; format: functional; conditions: C57B1/6, ip, route intraperitoneal; summary of the method: as §1
MAP kinase p38 [14] = target: T2, MAP kinase p38; test: Inhibition of P-p38 kinase in human monocytes; format: cell-based
[15] = target: T1, Proto-oncogene tyrosine-protein kinase Src; test: Inhibition of Src kinase at 40 uM

Chain of Epidermal growth factor receptor (P00533 whole entry): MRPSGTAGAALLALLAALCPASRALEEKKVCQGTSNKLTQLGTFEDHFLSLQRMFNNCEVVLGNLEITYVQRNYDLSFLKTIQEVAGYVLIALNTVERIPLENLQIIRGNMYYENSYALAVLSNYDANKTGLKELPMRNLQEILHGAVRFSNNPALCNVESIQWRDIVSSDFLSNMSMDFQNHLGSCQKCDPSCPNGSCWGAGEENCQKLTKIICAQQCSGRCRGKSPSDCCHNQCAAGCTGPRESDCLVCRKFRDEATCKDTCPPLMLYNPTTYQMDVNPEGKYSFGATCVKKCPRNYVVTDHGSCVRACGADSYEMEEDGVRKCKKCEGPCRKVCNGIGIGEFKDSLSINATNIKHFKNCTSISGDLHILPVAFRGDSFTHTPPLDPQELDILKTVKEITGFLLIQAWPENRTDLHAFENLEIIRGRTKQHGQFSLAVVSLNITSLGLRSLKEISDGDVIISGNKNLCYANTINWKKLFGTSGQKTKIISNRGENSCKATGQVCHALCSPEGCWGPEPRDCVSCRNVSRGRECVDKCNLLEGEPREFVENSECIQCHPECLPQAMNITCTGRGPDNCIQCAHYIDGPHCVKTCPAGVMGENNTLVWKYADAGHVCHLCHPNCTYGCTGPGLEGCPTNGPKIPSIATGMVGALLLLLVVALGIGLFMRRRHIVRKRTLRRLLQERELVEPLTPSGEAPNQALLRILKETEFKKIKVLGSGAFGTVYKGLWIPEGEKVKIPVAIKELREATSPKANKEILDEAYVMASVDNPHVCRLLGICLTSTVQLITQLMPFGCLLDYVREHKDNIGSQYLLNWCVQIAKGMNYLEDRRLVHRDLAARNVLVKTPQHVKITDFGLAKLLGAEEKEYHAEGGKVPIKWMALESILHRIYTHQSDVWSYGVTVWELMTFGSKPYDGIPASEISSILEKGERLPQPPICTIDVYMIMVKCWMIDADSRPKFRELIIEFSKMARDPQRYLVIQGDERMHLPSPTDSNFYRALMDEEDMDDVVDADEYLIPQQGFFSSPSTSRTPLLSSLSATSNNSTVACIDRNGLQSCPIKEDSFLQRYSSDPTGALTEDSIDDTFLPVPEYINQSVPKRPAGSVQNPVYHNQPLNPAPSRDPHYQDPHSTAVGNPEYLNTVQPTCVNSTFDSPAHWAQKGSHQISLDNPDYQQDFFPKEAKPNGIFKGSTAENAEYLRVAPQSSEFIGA
T1 sequence (P12931 2-536 limits assumed): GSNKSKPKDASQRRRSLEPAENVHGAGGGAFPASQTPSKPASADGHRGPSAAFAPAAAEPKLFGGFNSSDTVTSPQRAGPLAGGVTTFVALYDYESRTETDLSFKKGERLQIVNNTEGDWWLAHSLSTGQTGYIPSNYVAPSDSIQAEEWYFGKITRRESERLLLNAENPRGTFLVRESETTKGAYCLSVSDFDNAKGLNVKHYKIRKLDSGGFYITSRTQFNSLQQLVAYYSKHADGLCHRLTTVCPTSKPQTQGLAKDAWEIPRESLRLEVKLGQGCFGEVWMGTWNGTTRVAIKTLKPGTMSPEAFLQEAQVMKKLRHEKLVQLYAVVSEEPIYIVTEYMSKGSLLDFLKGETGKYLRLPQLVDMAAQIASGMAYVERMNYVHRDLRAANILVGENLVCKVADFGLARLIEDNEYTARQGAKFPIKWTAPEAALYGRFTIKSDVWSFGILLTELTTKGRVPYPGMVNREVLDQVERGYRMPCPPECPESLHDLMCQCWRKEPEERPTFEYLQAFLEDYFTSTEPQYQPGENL
Chain of MAP kinase-activated protein kinase 2 (Homo sapiens) (P49137 whole entry, looked up): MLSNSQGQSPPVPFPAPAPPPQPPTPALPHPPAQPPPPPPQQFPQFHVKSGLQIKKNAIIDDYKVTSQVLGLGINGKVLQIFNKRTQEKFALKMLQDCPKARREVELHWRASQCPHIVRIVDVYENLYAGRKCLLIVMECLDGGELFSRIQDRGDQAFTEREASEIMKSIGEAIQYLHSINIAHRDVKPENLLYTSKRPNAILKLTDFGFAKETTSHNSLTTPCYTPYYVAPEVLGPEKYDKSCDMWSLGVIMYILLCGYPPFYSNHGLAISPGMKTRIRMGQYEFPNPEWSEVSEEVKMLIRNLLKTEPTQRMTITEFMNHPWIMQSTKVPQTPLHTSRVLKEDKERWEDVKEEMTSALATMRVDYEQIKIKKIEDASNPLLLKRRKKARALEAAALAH

SMILES: N#Cc1cnc2cnc(NCCN3CCOCC3)cc2c1Nc1cccc(Oc2ccccc2)c1
IC50 [1]: 11500 nM

SMILES: N#Cc1cnc2cnc(NCCN3CCOCC3)cc2c1Nc1ccc([N+](=O)[O-])cc1
IC50 [1]: 7000 nM

SMILES: CC(C)(C)Nc1c(C#N)cnc2ccc(NCc3ccn[nH]3)cc12
IC50 [1]: 1600 nM

SMILES: CS(=O)(=O)Nc1cccc(Nc2c(C#N)cnc3cnc(NCCN4CCOCC4)cc23)c1
IC50 [1]: > 10000 nM

SMILES: N#Cc1cnc2cnc(NCc3cccnc3)cc2c1NC1CCNCC1
IC50 [1]: > 40000 nM

SMILES: N#Cc1cnc2cnc(NCCN3CCOCC3)cc2c1Nc1cccc(I)c1
IC50 [1]: 7100 nM

SMILES: CC(C)(C)Nc1c(C#N)cnc2ccc(NCc3cccc[n+]3[O-])cc12
IC50 [1]: 1300 nM

SMILES: CS(=O)(=O)c1cccc(CNc2ccc3ncc(C#N)c(NC4CCCC4)c3c2)c1
IC50 [1]: 2900 nM

SMILES: CC(C)(C)Nc1c(C#N)cnc2cnc(NCc3cccnc3)cc12
IC50 (Monocyte): 600 nM
IC50 [1]: 630 nM
IC50 (Blood): 4200 nM
IC50 [2]: > 40000 nM
clearance [3]: 50 mL/min/kg

SMILES: N#Cc1cnc2cnc(NCCN3CCOCC3)cc2c1Nc1ccc(Nc2ccccc2)cc1
IC50 [1]: 7600 nM

SMILES: N#Cc1cnc2cnc(NCCN3CCOCC3)cc2c1Nc1cccc(C(N)=O)c1
IC50 [1]: > 10000 nM

SMILES: CC(C)(C)Nc1c(C#N)cnc2ccc(NCc3cccc(S(C)(=O)=O)c3)cc12
IC50 [1]: 2900 nM

SMILES: N#Cc1cnc2cnc(NCCN3CCOCC3)cc2c1Nc1ccc(Oc2ccccc2)cc1
IC50 [1]: 380 nM

SMILES: N#Cc1cnc2cnc(NCCN3CCOCC3)cc2c1Nc1cccc(C(=O)O)c1
IC50 [1]: > 10000 nM

SMILES: N#Cc1cnc2ccc(NCCN3CCOCC3)cc2c1Nc1ccc(Oc2ccccc2)cc1
IC50 [1]: 250 nM

SMILES: N#Cc1cnc2cnc(NCCN3CCOCC3)cc2c1Nc1ccc(F)cc1
IC50 [1]: 10700 nM

SMILES: C#CC(C)(C)Nc1c(C#N)cnc2cnc(NCc3cccnc3)cc12
IC50 (Monocyte): 2000 nM
IC50 [1]: 270 nM
Activity (Blood): inactive

SMILES: N#Cc1cnc2ccc(NCc3ccccc3)cc2c1NC1CCCC1
IC50 [1]: 21000 nM

SMILES: Cn1ccnc1CNc1ccc2ncc(C#N)c(NC(C)(C)C)c2c1
IC50 [1]: 3000 nM

SMILES: CC(C)(C)Nc1c(C#N)cnc2ccc(NCc3cccc(C#N)c3)cc12
IC50 [1]: 1700 nM

SMILES: N#Cc1ccccc1CNc1ccc2ncc(C#N)c(NC3CCCC3)c2c1
IC50 [1]: 1700 nM

SMILES: N#Cc1cnc2ccc(NCc3ccc(S(N)(=O)=O)cc3)cc2c1NC1CCCC1
IC50 [1]: 7300 nM

SMILES: CCC(C)(C)Nc1c(C#N)cnc2cnc(NCc3cccnc3)cc12
IC50 (Monocyte): 800 nM
IC50 [1]: 360 nM
IC50 (Blood): 4500 nM
IC50 [2]: > 40000 nM

SMILES: N#Cc1cnc2cnc(NCc3cccnc3)cc2c1NC1CC1
IC50 [1]: 2800 nM
IC50 [2]: > 40000 nM

SMILES: N#Cc1cnc2cnc(NCc3cccnc3)cc2c1Nc1ccccc1
IC50 (Monocyte): 1100 nM
IC50 [1]: 400 nM
IC50 (Blood): 20000 nM
IC50 [2]: < 5000 nM

SMILES: CC(C)(C)Nc1c(C#N)cnc2ccc(NCc3ccc(S(N)(=O)=O)cc3)cc12
IC50 [1]: 7300 nM

Second part, led by results:

IC50 [1]: 1600 nM
SMILES: N#Cc1cnc2ccc(NCc3ccn[nH]3)cc2c1NC1CCCC1

IC50 (Monocyte): 1100 nM
IC50 [1]: 50 nM
IC50 (Blood): > 20000 nM
SMILES: N#Cc1cnc2cnc(NCc3cccnc3)cc2c1Nc1ccc(F)c(Cl)c1

IC50 (Monocyte): 600 nM
IC50 [1]: 320 nM
IC50 (Blood): 7700 nM
IC50 [2]: > 40000 nM
clearance [3]: 28 mL/min/kg
SMILES: N#Cc1cnc2cnc(NCc3cccnc3)cc2c1NC1CCCC1

IC50 [1]: 2400 nM
SMILES: N#Cc1cnc2ccc(NCc3cccnc3)cc2c1NC1CCCC1

IC50 [1]: 1000 nM
SMILES: N#Cc1cnc2ccc(NCCN3CCOCC3)cc2c1Nc1ccc(F)c(Cl)c1

IC50 [4]: > 40000 nM
IC50 (Monocyte): 500 nM
IC50 [5]: 38000 nM
Activity [6]: inactive
IC50 [1]: 160 nM
IC50 [7]: > 40000 nM
Activity (Homo sapiens): inactive
IC50 (Blood): 4500 nM
IC50 (Protein kinase C (PKC)): > 40000 nM
IC50 [8]: > 40000 nM
IC50 [2]: > 20000 nM
bioavailability [9]: 14%
Activity (MAP kinase p38 [11]): inactive
clearance [3]: 30 mL/min/kg
SMILES: N#Cc1cnc2cnc(NCc3cccnc3)cc2c1NC1CCCCCC1
inhibition in vivo at 10 mg/kg (Mus musculus [10]): 86%

IC50 [1]: 1300 nM
SMILES: N#Cc1cnc2ccc(NCc3cccc[n+]3[O-])cc2c1NC1CCCC1

IC50 [1]: 8000 nM
SMILES: N#Cc1cnc2cnc(Nc3ccc(F)c(Cl)c3)cc2c1NC1CCCC1

IC50 [1]: 18 nM
SMILES: N#Cc1cnc2ccc(NCc3cccnc3)cc2c1Nc1ccc(F)c(Cl)c1

IC50 [1]: 3000 nM
SMILES: Cn1ccnc1CNc1ccc2ncc(C#N)c(NC3CCCC3)c2c1

IC50 [1]: > 40000 nM
SMILES: C[C@H](Nc1cc2c(N(C)C3CCCCCC3)c(C#N)cnc2cn1)c1ccccc1

IC50 [4]: 5840 nM
IC50 (Monocyte): 600 nM
Activity [6]: inactive
IC50 (MAP kinase p38 [12]): 30000 nM
IC50 [7]: 2400 nM
IC50 (MAP kinase p38 [14]): 2110 nM
Activity (Homo sapiens): inactive
Activity [15]: inactive
IC50 (Protein kinase C (PKC)): > 10000 nM
IC50 [8]: > 10000 nM
bioavailability [9]: 1%
clearance [3]: 97 mL/min/kg
SMILES: N#Cc1cnc2ccc(NCc3c[nH]cn3)cc2c1Nc1ccc(F)c(Cl)c1
inhibition in vivo at 25 mg/kg (Mus musculus [13]): 71%

IC50 [1]: 50 nM
SMILES: C[C@@H](Nc1cc2c(Nc3ccc(F)c(Cl)c3)c(C#N)cnc2cn1)c1ccccc1

IC50 [1]: 3600 nM
SMILES: N#Cc1cnc2cnc(NCCN3CCOCC3)cc2c1Nc1ccc(F)c(F)c1

IC50 [1]: 2600 nM
SMILES: N#Cc1cnc2ccc(NCc3cccnc3)cc2c1NC1CCCCCC1

IC50 [1]: 5200 nM
SMILES: N#Cc1cnc2cnc(NC3CCCCCC3)cc2c1Nc1ccc(F)c(Cl)c1

IC50 [1]: 7600 nM
SMILES: N#Cc1cnc2cnc(NC3CCCC3)cc2c1Nc1ccc(F)c(Cl)c1

IC50 [1]: > 40000 nM
SMILES: CC(C)(C)Nc1cc2c(Nc3ccc(F)c(Cl)c3)c(C#N)cnc2cn1

IC50 [1]: 2200 nM
SMILES: N#Cc1cccc(CNc2ccc3ncc(C#N)c(NC4CCCC4)c3c2)c1

IC50 [1]: 19700 nM
SMILES: N#Cc1cnc2ccc(NCCN3CCOCC3)cc2c1NC1CCCC1

IC50 [1]: 920 nM
SMILES: C[C@H](Nc1cc2c(NC3CCCCCC3)c(C#N)cnc2cn1)c1ccccc1

IC50 (Monocyte): 500 nM
IC50 [1]: 470 nM
IC50 (Blood): 4700 nM
IC50 [2]: > 40000 nM
SMILES: N#Cc1cnc2cnc(NCc3cccnc3)cc2c1NC1CCCCC1
